Screening results from PubChem.
An excerpt weighted towards active compounds, which were near 27% of everything screened.
CYP2C19 inh: inhibitors of human CYP2C19; CYP2C19 Supersomes, luciferin-H EGE luminescence, 30 min; inhibition, % at 5 µM; hit rate 21% among 96,000;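 active means CYP2C19 inhibition above a set limit at 5 µM in the primary screen, cut at about 50% in these data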
Target sequence (P33261 whole entry, looked up): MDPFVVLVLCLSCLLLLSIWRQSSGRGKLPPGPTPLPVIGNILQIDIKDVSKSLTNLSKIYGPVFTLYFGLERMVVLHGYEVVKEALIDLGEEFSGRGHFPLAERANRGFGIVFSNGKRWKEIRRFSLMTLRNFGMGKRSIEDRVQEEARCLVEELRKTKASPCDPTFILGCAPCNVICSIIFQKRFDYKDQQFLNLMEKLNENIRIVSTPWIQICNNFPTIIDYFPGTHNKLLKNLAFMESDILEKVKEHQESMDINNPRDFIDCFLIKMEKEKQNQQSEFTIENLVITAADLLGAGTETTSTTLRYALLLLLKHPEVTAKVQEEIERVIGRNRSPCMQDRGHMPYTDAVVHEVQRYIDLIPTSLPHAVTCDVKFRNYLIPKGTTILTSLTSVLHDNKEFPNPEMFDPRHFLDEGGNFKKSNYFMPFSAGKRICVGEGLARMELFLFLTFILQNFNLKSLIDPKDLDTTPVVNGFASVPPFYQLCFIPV
CYP2C19 act: activators of human cytochrome P450 2C19. P33261. recombinant CYP2C19, luciferin-H EGE luminescence; hits give high values; 0 = fully inhibited enzyme, 1 = untreated enzyme. activation factor at 5 µM. 96,000 tested, under 10 active. AID 1025;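 active means activation factor of at least 2 at 5 µM in the primary screen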
Cav32 inh: blocks human Cav3.2 T-type calcium channel; hit rate 4% among 100,000; Cav3.2-expressing cells, Fluo-4 calcium fluorescence FDSS; hits give low values; B-score at 10 µM; O95180;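 active means single-dose well whose peak fluorescence ratio is a statistical outlier from its plate by either plate-standardised score or position-corrected B-score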
CYP2C9 inhib: human CYP2C9 inhibition | inhibition, % at 5 µM | CYP2C9 Supersomes, luciferin-H conversion, luminescence | AID 777 | P11712 | hit rate 20% among 96,000;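 active means blocking of liver enzyme CYP2C9 beyond about 50% at 5 µM, limit read from the data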
Rev-RRE block: HIV Rev-RRE protein-RNA interaction inhibition; inhibition, % at 8 µM; Rev peptide-RRE RNA binding, FRET; hit rate 0.79% among 97,000; P05866;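 active means inhibition above the screen-wide mean plus 3 SD, cut at about 35% in these data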
Target sequence (P05866 whole entry, looked up): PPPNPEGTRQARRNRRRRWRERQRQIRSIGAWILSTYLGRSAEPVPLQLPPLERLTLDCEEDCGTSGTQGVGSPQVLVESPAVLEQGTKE
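Assay system: Labelled RRE RNA duplex and labelled Rev peptide | Times: 5 min preincubation and 15 min binding, 25 °C | Detection: FRET, ex 480 nm, em 540 and 671 nm | Evaluation: % inhibition of FRET ratio versus controls | Benchmarks: DMSO wells as 0% and neomycin B wells as 100% inhibition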
CYP2C9 activ: activators of human CYP2C9; P11712; recombinant CYP2C9, luciferin-H conversion, luminescence; hits give high values; factor 1 = untreated enzyme, 0 = blocked; activation factor at 5 µM; hit rate 1.4% among 96,000; AID 1024;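 active means activation factor of 2 or more for CYP2C9 at a 5 µM dose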
Large screens that a line does not name were inactive.

CC(=O)c1ccc(Nc2nc(C)nc3c2oc2ccccc23)cc1	none (no result: Cav32 inh, Rev-RRE block)
COc1ccc(CNC(=O)c2csc(Cc3ccc(OC)cc3)n2)cc1	Cav32 inh -7.9, CYP2C9 inhib 67
COc1ccc(S(=O)(=O)Cc2ccccc2)cc1N	CYP2C19 inh 62, CYP2C9 activ 2.2 (no result: Rev-RRE block)
Cc1cc(C(=O)Nc2c(C)nn(Cc3ccccc3Cl)c2C)no1	none
NC(=O)C(c1ncc(C(F)(F)F)cc1Cl)c1c(Cl)cccc1Cl (configuration not stated)	none
CCCCCCn1c(CN2CCN(C)CC2)nc2c1c(=O)n(C)c(=O)n2C	none (no result: CYP2C19 inh, CYP2C19 act, CYP2C9 inhib, Rev-RRE block, CYP2C9 activ)
COC(=O)COc1cccc(-n2cnnn2)c1	none
COc1cccc2c1C(=O)c1c(O)c3c(c(O)c1C2=O)C[C@@](O)(C(=O)CO)C[C@@H]3O[C@H]1C[C@H](N)[C@@H](O)[C@H](C)O1	Cav32 inh -5.6 (no result: CYP2C19 inh, CYP2C19 act, CYP2C9 inhib, Rev-RRE block, CYP2C9 activ)
COCCCNC(=O)c1cccs1	none
O=C(Nc1ccc(Cl)c(C(F)(F)F)c1)c1ccco1	Cav32 inh -5.84
CN(C)c1ccc(NC(=O)CSCc2nc3c(nnn3Cc3ccc(F)cc3)c(=O)[nH]2)cc1	CYP2C9 inhib 59.4
CCOCCCNC(=O)C1CCCCN1S(=O)(=O)c1ccc(F)cc1 (configuration not stated)	none
CC(C)n1c(SCC(=O)Nc2ccc3c(c2)OCO3)nc2c1c(=O)n(C)c(=O)n2C	CYP2C9 inhib 55.2
OCCN(Cc1ccccc1)Cc1cccc(Cl)c1Cl	CYP2C19 inh 93, CYP2C9 inhib 76
CC(NC(=O)COc1ccc(/C=N/NC(=O)C(=O)Nc2ccccc2Br)cc1)c1ccccc1 (configuration not stated)	CYP2C9 inhib 69
Cc1cc(C)c(S(=O)(=O)N2CCC(C(=O)NCc3ccc(Cl)cc3Cl)CC2)c(C)c1	Cav32 inh -4.7, CYP2C9 activ 2.9
O=C(NC1CC2CCC(C1)N2C(=O)NCc1ccccc1)C1CC1 (configuration not stated)	none
COc1ccc(Oc2ncnc3c2ncn3Cc2ccccc2)cc1	none
CCCCn1nnnc1SCC(=O)NNC(=O)C1CCCCC1	none
O=C(c1ccc(F)cc1)n1ccc(-c2cnc(-c3ccccc3)s2)n1	none
CCc1nn(CCCC(=O)N2CCc3ccccc3C2)c(=O)c2cc3occc3n12	CYP2C19 inh 79.7 (no result: Rev-RRE block)
COc1cccc(-c2nnc(SCC(=O)NCc3ccc4c(c3)OCO4)n2Cc2ccco2)c1	Cav32 inh -4.6, CYP2C9 inhib 72
CCOc1ccccc1NC(=O)CSc1nc2cccnc2n1C	CYP2C19 inh 66
Nc1cccc2c1C(=O)N(C(=O)c1cccc(S(=O)(=O)N3CCCCCC3)c1)C2=O	none
COCCOC(=O)C1=C(C)NC(=O)NC1c1c(OC)ncnc1OC (configuration not stated)	none (no result: Rev-RRE block)
Cc1cc(C)n(CC(O)Cn2c3ccc(Br)cc3c3cc(Br)ccc32)c(=O)n1 (configuration not stated)	CYP2C9 inhib 69
COc1ccc(-c2cc(C(=O)Nc3c(C)nn(Cc4ccc(Cl)cc4)c3C)no2)cc1	CYP2C19 inh 51, Cav32 inh -4.6
COc1ccc(N2C(=O)c3ccccc3NC23C(=O)N(C)c2ccccc23)cc1 (configuration not stated)	none
CCOC(=O)c1noc(C)c1C(=O)Nc1cccc(F)c1	none (no result: Cav32 inh)
O=C(CSc1ccc(Cl)cc1)Nc1ccc(N2CCN(C(=O)c3ccc(Cl)cc3)CC2)cc1	none
Cc1cccc(Cn2c(=O)n(-c3ccc(CC(=O)NCc4ccco4)cc3)c(=O)c3sccc32)c1	none
Cc1cnc(N)c2c(=O)oc3ccccc3c12	CYP2C9 activ 2
O=S(=O)(NCc1ccc2c(c1)OCO2)c1cccc2cccnc12	CYP2C19 inh 63.9, CYP2C9 activ 2.7
COc1ccc(S(=O)(=O)N(CC(=O)O)c2ccccc2)cc1	none
CCO[C@@H]1OC(C(=O)Nc2ccccc2)=C[C@H](c2csc3ccccc23)[C@H]1CCCO	none (no result: CYP2C19 inh, CYP2C19 act, CYP2C9 inhib, Rev-RRE block, CYP2C9 activ)
CN1CCN(c2ccc(Cl)cc2NC(=O)c2ccc(S(=O)(=O)N(C)C)cc2)CC1	none
c1ccc(Cc2nc3ccccc3n2Cc2ccccc2)cc1	Cav32 inh -4.3, CYP2C9 inhib 92
Cc1ccnc(N2C(=O)OC(C)(C)C2(C)O)c1 (configuration not stated)	none (no result: Rev-RRE block)
COc1ccc(/C(O)=C2/C(=O)C(=O)N(CCN3CCOCC3)C2c2ccccn2)cc1 (configuration not stated)	none
CC1(C)CC(=O)C2=C(C1)N(Cc1cccnc1)C(=O)C2(NC(=O)c1cccnc1)C(F)(F)F (configuration not stated)	none
Cc1ccc(C)c(OCCCCn2ccnc2)c1	CYP2C19 inh 98, CYP2C9 inhib 93
C#CCOCCOCCOCCNc1nc(N2CCN(C(=O)C([C@@H](C)CC)n3cc(C(N)CO)nn3)CC2)nc(N2CCN(C(=O)[C@H](CCC(=O)O)n3cc(C(N)[C@H](C)CC)nn3)CC2)n1 (some centres not stated)	none (no result: CYP2C19 inh, CYP2C19 act, CYP2C9 inhib, Rev-RRE block, CYP2C9 activ)
CCN(CC)c1ccc(NC(=O)OC)cc1	CYP2C9 inhib 63
O=C(NCc1ccccc1)c1cccc(COc2ccccc2Cl)c1	Cav32 inh -6.53
COc1ccc(C2(O)CCN(CC(=O)Nc3nccs3)CC2)c(OC)c1	Cav32 inh -4.66
CC(C)(C)n1nnnc1C(c1ccncc1)N1CCN(c2ccc(O)cc2)CC1 (configuration not stated)	CYP2C9 inhib 75.7
Cc1ccc(S(=O)(=O)CCc2nnc(NC(=O)COc3cccc(C)c3)s2)cc1	none
CN1C(=O)CC(N2CCN(Cc3ccc(Cl)cc3)CC2)C1=O (configuration not stated)	none
O=C(N/N=C/C=C/c1ccccc1)c1cc2c(ccc3ccccc32)o1	none
Cc1ccc(CSc2sc(C(=O)c3ccccc3)c(N)c2C#N)cc1	CYP2C9 inhib 61 (no result: Cav32 inh)
COc1ccc(Nc2ccccc2)c(C)c1	none
CC(C)Cc1cc(C(=O)NCc2cccs2)no1	CYP2C19 inh 80 (no result: Rev-RRE block)
S=C(Nc1ccc(Cl)cc1Cl)Nc1ccccc1Oc1ccccc1	none
CCOC(=O)C1CCCN(CC(=O)Nc2c(C(=O)OC)[nH]c3ccc(C)cc23)C1 (configuration not stated)	CYP2C9 inhib 60
